Data reported in ChEMBL document CHEMBL1153110, “Optimization of (4,4-difluoro-1,2,3,4-tetrahydro-5H-1-benzazepine-5-ylidene)acetamide derivatives as arginine vasopressin V2 receptor agonists and discussion of their binding modes” (Bioorg Med Chem, 2009).

Legend:
Vasopressin V2 receptor [1] = molecular target: T1, Vasopressin V2 receptor (Homo sapiens, UniProt P30518); assay: Agonist activity at human vasopressin V2 receptor expressed in CHO cells assessed as cAMP accumulation by HTRF assay; format: functional, cell-based
Method in brief: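 CHO cells with human V2 receptor were grown to subconfluence and serum-starved for 24 h. They were then exposed to test compound for 10 min at 37 °C in α-MEM with 1 mmol/L IBMX and 0.1% BSA, and lysed in PBS with 0.2% Triton X-100. cAMP was read by HTRF. EC50 is the concentration giving 50% of the maximal AVP response. Triplicate.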

Vasopressin V2 receptor [2] = molecular target: T1, Vasopressin V2 receptor; assay: Intrinsic activity at human vasopressin V2 receptor expressed in CHO cells assessed as cAMP accumulation by HTRF assay relative to AVP; format: functional, cell-based
Method in brief: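 Intrinsic activity was measured in the cAMP HTRF assay in human V2-CHO cells: 24 h serum-free, then 10 min at 37 °C with 1 mmol/L IBMX. It is the compound's maximal response as a percentage of the maximal AVP response (100%). Assays were run in triplicate.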

Vasopressin V2 receptor [3] = molecular target: T1, Vasopressin V2 receptor; assay: Displacement of [3H]vasopressin from human vasopressin V2 receptor expressed in CHO cells by microplate scintillation counting; format: cell-based
Method in brief: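 Membranes came from human V2-expressing CHO cells: hypotonic lysis, then centrifugation at 1000g and 35,000g at 4 °C. They were incubated with [3H]vasopressin at 0.91 nmol/L final in 50 mmol/L Tris-HCl pH 7.4, filtered on GF/B and washed with ice-cold Tris buffer. Retained radioactivity was scintillation counted. Assays were run in triplicate.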

Vasopressin V1a receptor = Vasopressin V1a receptor (Homo sapiens, UniProt P37288); assay: Displacement of [3H]vasopressin from human vasopressin V1A receptor expressed in CHO cells by microplate scintillation counting; format: cell-based
[4] = molecular target: Vasopressin V1a/V2 (Homo sapiens) (UniProt P30518+P37288); assay: Selectivity ratio of Ki for human vasopressin V1A receptor to Ki for human vasopressin V2 receptors
Rattus norvegicus = assay: Antidiuretic activity in water-loaded po dosed Wistar rat assessed as decrease in urinary excretion administered 15 mins prior to water loading measured up to 4 hrs; format: functional; conditions: Urine
Method in brief: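 Male Wistar rats (200–300 g) were pre-screened for at least 70% excretion of an oral water load. They were deprived of feed and water and dosed orally without anesthesia. Distilled water (30 mL/kg po) was given 15 min later, and urine was collected in metabolic cages for 4 h (n = 3–6). Excretion was expressed as % of the loaded volume. ED50, the dose lowering excretion to 50%, came from linear regression.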

Vasopressin V1a receptor, sequence (P37288 whole entry): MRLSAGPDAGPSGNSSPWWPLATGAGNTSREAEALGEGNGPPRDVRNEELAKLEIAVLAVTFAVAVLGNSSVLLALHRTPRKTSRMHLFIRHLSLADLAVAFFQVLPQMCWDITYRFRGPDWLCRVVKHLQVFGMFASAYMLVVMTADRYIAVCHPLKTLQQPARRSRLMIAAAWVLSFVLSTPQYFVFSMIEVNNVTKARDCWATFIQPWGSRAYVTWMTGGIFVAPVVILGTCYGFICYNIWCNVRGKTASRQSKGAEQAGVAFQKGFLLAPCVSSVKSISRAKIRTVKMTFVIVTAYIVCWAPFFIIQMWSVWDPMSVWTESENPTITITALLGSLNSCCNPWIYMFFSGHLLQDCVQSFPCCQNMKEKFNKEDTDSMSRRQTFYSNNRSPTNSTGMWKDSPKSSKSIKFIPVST
T1 sequence (P30518 whole entry): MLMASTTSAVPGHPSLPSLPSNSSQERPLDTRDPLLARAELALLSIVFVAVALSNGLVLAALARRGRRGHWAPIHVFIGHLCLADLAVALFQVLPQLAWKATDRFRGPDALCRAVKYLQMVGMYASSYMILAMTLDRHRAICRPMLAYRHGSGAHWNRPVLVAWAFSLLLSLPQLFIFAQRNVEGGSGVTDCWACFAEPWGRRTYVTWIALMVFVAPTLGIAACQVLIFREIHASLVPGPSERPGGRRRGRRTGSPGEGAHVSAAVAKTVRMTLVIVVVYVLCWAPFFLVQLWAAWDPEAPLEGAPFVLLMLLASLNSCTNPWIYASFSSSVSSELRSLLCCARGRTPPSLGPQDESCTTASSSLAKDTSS
Vasopressin V1a/V2 (Homo sapiens), sequence (P30518 whole entry, looked up): as the sequence (P30518 whole entry) above
Vasopressin V1a/V2 (Homo sapiens), sequence (P37288 whole entry, looked up): as the sequence (P37288 whole entry) above

| Compound | EC50 (Vasopressin V2 receptor [1]) [nM] | Intrinsic activity (Vasopressin V2 receptor [2]) [%] | Ki (Vasopressin V2 receptor [3]) [nM] | Ki (Vasopressin V1a receptor) [nM] | Ratio Ki [4] | ED50 (Rattus norvegicus) [mg/kg] |
| --- | --- | --- | --- | --- | --- | --- |
| Cc1ccn(-c2ccc(C(=O)N3CCC(F)(F)/C(=C\C(=O)NCCO)c4ccccc43)c(Cl)c2)n1 |  | 93.9 |  |  | 2.9 | 0.14 |
| Cc1ccn(-c2ccc(C(=O)N3CCC(F)(F)/C(=C\C(=O)NCCO)c4ccccc43)c(C(F)(F)F)c2)n1 | 2.4 | 115 | 78 | 170 | 2.2 | 0.2 |
| C[C@H]1CCN(c2ccc(C(=O)N3CCC(F)(F)/C(=C\C(=O)NCCO)c4ccccc43)c(C(F)(F)F)c2)C1 | 1 | 111 | 14 | 43 | 3.1 | 0.012 |

Now from value to molecule, other results behind:

| EC50 (Vasopressin V2 receptor [1]) [nM] | Intrinsic activity (Vasopressin V2 receptor [2]) [%] | Ki (Vasopressin V2 receptor [3]) [nM] | Ki (Vasopressin V1a receptor) [nM] | Ratio Ki [4] | Compound | ED50 (Rattus norvegicus) [mg/kg] |
| --- | --- | --- | --- | --- | --- | --- |
| 0.98 | 109 | 14 | 17 | 1.2 | C[C@H]1CCN(c2ccc(C(=O)N3CCC(F)(F)/C(=C\C(=O)NCCO)c4ccccc43)c(Cl)c2)C1 |  |
| 0.99 | 118 | 13 | 13 | 1 | C[C@@H]1CCN(c2ccc(C(=O)N3CCC(F)(F)/C(=C\C(=O)NCCO)c4ccccc43)c(Cl)c2)C1 |  |
| 1 | 114 | 16 | 39 | 2.4 | C[C@@H]1CCN(c2ccc(C(=O)N3CCC(F)(F)/C(=C\C(=O)NCCO)c4ccccc43)c(C(F)(F)F)c2)C1 | 0.04 |
